Results published in ChEMBL document CHEMBL1123277, “Reactive 5'-substituted thymidine derivatives as potential inhibitors of nucleotide biosynthesis” (J Med Chem, 1986).

Assays:
[1] = Half-life is estimated by TLC; type: ADME
In short: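 Reactivity toward thiol was measured at pH 7. A 0.25–0.5% solution of compound in MeOH was mixed 1:1 with 1% mercaptoethanol in pH 7 buffer. Loss of alkylating activity was followed by TLC with 4-(4-nitrobenzyl)pyridine spray, and the half-life was estimated from this.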

[2] = system: HEp-2; assay: Compound was tested for the cytotoxic concentration that produces 50% inhibition of cloning of H.Ep.-2 cells; type: functional, cell-based; details: Homo sapiens, read-out: I50
[3] = system: L1210; assay: Compound was tested for the cytotoxic concentration that produces 50% inhibition of L1210 cells; type: functional, cell-based; details: Mus musculus, read-out: I50
[4] = system: P388; assay: Compound was tested in vivo in […] murine leukemia cells in mice at dose of 200 mg/kg; type: functional; details: Mus musculus
[5] = system: L1210; assay: Compound was tested for the cytotoxic concentration that produces 50% inhibition of L1210 cells.; type: functional, cell-based; details: Mus musculus, read-out: I50

Row | SMILES | half-life [1] [h] | IC50 [2] [µM] | IC50 [3] [µM] | ILS at 200 mg/kg [4] [%] | IC50 [5] [µM]
1 | Cc1cn(C2CC(O)C(CNC(=O)CCl)O2)c(=O)[nH]c1=O (stereo not given) | 3 | 25 | 130 | 9 | 
2 | Cc1cn(C2CC(O)C(CN(C)C(=O)CCl)O2)c(=O)[nH]c1=O (stereo not given) |  |  |  |  | > 120
